FID counter: counter-screen for HCV NS3 helicase inhibitors: DNA intercalator displacement | DNA fluorescent intercalator displacement, fluorescence | inhibition, % at 7.9 µM | 290,000 tested, 0.17% active | AID 1845; in the data active means inhibition above about 37%;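 further: higher means more ethidium bromide displaced from hairpin DNA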
MEKK2 WT-MEK5: raises or lowers MEK5 binding to wildtype human MEKK2 PB1 domain | Q9Y2U5 | bead flow cytometry, Alexa488-MEK5 binding to MEKK2 WT; actives lie on both sides | binding response (% of control), % at 10 µM | 290,000 tested, 1.1% active; in the data active means binding response below about 67% or above about 130%; inconclusive means no clear call, values can overlap the other calls; inactive means in between
MEKK2 mut-MEK5: signal of MEK5 binding to mutant human MEKK2 PB1 domain | bead flow cytometry, Alexa488-MEK5 binding to MEKK2 mutant | percent response, % at 10 µM | 290,000 tested, 0.35% active | AID 1530; in the data active means percent response above about 24%, passing the limit was not always enough
HCV NS3 hel inh: inhibitors of Hepatitis C virus NS3 helicase | NS3 helicase DNA unwinding, Cy5 molecular beacon fluorescence | inhibition, % at 10.9 µM | 290,000 tested, 0.56% active;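 active means inhibition above the mean of all tested compounds plus 3 SD, set per campaign, cut at about 35% in these data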
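test system = hepatitis C virus NS3 helicase domain fragment enzyme | reagent = annealed dual-labelled DNA beacon duplex, ATP-started | times = 1 h at 25 °C | detection = Cy5 fluorescence, 0 and 60 min reads | read-out basis = percent inhibition from t60/t0 fluorescence ratio | control set = DMSO and thioflavine S | replication = one well per compound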
T cruzi inh: blocks replication of Trypanosoma cruzi; 300,000 tested, 1.4% active; inhibition, % (concentration not given with the values); T. cruzi beta-gal in NIH3T3, luminescence, 90 h;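 active means mean inhibition across valid replicates above about 55%, limit read from the data; inconclusive means mean below that limit but half or more replicates reach it; inactive means mean below it, under half of replicates reach it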;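 further: signal also drops with host cell toxicity which is not excluded here; higher percent means less beta-gal luminescence so fewer parasites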
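Assay system: NIH/3T3 fibroblasts plus reporter T. cruzi. Amount: NIH/3T3 cells, 5,000 per well. Buffer or medium: DMEM, 2% fetal bovine serum. Doses: compound pinned at 50 nL/well, DMSO. Schedule: ≥90 h infection period, 3 h prior cell attachment. Signal: luminescent β-galactosidase signal after 60 min lysis. Read-out: parasite load inhibition, %.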
MEKK3 PB1 HTS: modulators (inhibitors or enhancers) of MEK5 binding to human MEKK3 PB1 domain; bead-based flow cytometry, Alexa488-MEK5 binding to MEKK3; actives lie on both sides; 0 = blocked by unlabeled MEK5, 100 = vehicle; binding response (% of control), % at 10 µM; Q99759; 290,000 tested, 1.4% active;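 active means binding response more than 3 SD above or below the average of its plate-row segment, actives on both sides; inconclusive means wells at one plate position flagged as instrument error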;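 further: Alexa488 bead fluorescence after subtracting the streptavidin-only scavenger bead signal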
Target sequence (Q99759 whole entry, looked up, the tested form may be a part): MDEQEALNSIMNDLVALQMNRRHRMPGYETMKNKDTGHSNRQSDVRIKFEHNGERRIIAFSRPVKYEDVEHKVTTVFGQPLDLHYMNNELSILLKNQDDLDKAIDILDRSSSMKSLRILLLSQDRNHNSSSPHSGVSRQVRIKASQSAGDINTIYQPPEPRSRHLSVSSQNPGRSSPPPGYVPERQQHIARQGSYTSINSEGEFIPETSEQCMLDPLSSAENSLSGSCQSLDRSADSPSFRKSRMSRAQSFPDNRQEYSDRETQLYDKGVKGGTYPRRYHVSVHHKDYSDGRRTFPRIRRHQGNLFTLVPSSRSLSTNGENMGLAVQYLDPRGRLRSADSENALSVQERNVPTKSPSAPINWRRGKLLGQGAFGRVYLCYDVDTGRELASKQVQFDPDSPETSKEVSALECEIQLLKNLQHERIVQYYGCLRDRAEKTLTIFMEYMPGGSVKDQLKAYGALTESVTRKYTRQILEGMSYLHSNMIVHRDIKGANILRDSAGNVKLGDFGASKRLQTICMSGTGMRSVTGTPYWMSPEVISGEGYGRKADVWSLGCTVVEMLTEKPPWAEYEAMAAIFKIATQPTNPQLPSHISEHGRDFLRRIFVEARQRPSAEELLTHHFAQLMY
A number is an active result; - = inactive; ? = inconclusive; . = not tested or not shown; ! = not active in a repeat; [ ] = dose if it differs, or a comment. This is a sample that favours compounds with a hit; in the whole collection about 4.1% have one here.

SMILES	FID counter	MEKK2 WT-MEK5	MEKK2 mut-MEK5	HCV NS3 hel inh	T cruzi inh	MEKK3 PB1 HTS
CCOc1ccc2c(c1)C(C)=CC(C)(C)N2S(=O)(=O)c1ccc(NC(C)=O)cc1	-	-	-	-	55.2	-
CCOC(=O)c1sc(N2C(=O)C(O)=C(C(=O)c3ccco3)C2c2ccc(C)o2)nc1C (stereo unspecified)	-	-	-	-	-	-
Cc1ncc(CO)c2c1Oc1nc(-c3ccccc3)nc(SCC(=O)Nc3cccc(O)c3)c1C2	-	-	-	-	-	-
CN(C)S(=O)(=O)c1cccc(NC(=O)c2n[nH]c(=O)c3ccccc23)c1	-	-	-	-	-	-
Cc1noc2ncnc(Sc3ccc(Br)cc3)c12	-	-	-	-	62	-
Cc1oc2cc3oc(=O)c(CCC(=O)N4C[C@H]5C[C@@H](C4)c4cccc(=O)n4C5)c(C)c3cc2c1C	-	-	-	-	-	-
O=C(C1CCN(C2CCN(CC3CC=CCC3)CC2)CC1)N1CCOCC1 (stereo unspecified)	-	-	-	-	-	-
COc1ccccc1N(Cc1ccccc1)S(=O)(=O)c1cccc(C(=O)Nc2ccccn2)c1	-	-	-	-	-	-
COc1ccccc1N1CCN(S(=O)(=O)c2c(C)[nH]c(=O)[nH]c2=O)CC1	-	-	-	-	-	-
CC(C)(C)c1ccc(-n2nc(C#N)c(Cl)cc2=O)cc1	-	-	-	-	66	-
COc1ccc(C(=O)N(NC(=O)Oc2ccccc2)C(C)(C)C)cc1	-	-	-	-	-	-
Cc1ccccc1CC(=O)Nc1ccc(S(=O)(=O)N2CCOCC2)cc1	-	-	-	-	-	-
Cc1ccccc1C(=O)NCC(=O)OC(C)C(=O)NCc1ccco1 (stereo unspecified)	.	.	.	.	-	.
CCOC(=O)C1=C(c2ccccc2)N=c2s/c(=C\c3cc(OC)c(OC)c(OC)c3)c(=O)n2C1c1cccs1 (stereo unspecified)	-	-	-	-	63	-
CN(C)/C=C1\C(=O)N(C)N=C1C(F)(F)F	-	-	-	-	-	-
O=Cc1cn(CCOc2ccccc2)c2ccccc12	-	-	-	-	-	-
Cc1cc(C)n(Cc2ccc(NC(=O)c3ccc(COc4ccccc4Br)cc3)cc2)n1	-	.	.	-	60	.
CN1CCN(c2nc(-c3ccc(Cl)cc3)nc3ccccc23)CC1	39	-	-	-	-	-
Cc1ccc(S(=O)(=O)Nc2cccc(C(=O)N3CCCC3)c2)cc1F	.	.	.	.	-	.
Cc1ccc(S(=O)(=O)N2CCC(C(=O)Nc3nnc(C)s3)CC2)cc1	-	-	-	-	-	-
CC(NC(=O)[C@H](C)N1C(=O)N2CCc3c([nH]c4ccccc34)[C@@]2(C)C1=O)c1ccccc1 (stereo partly specified)	-	-	-	-	-	-
O=C(COc1ccc(F)cc1Cl)Nc1cc(S(=O)(=O)N2CCOCC2)ccc1N1CCCCC1	-	-	-	-	63	-
Cc1nc(C(=O)NC2CCCCC2)sc1C1(C)CC(c2cccnc2)=NO1 (stereo unspecified)	.	-	-	.	60.8	-
CCCn1c(N2CCN(C(=O)Nc3ccccc3)CC2)nc2ccccc21	-	-	-	-	-	-
Cn1c2ccccc2c(=O)c2c(=O)n(Cc3ccco3)c(-c3ccc(F)cc3)nc21	-	-	-	-	-	-
SMILES	FID counter	MEKK2 WT-MEK5	MEKK2 mut-MEK5	HCV NS3 hel inh	T cruzi inh	MEKK3 PB1 HTS
CC(=O)Nc1ccc(C(=O)OCC(=O)c2cccc([N+](=O)[O-])c2)cc1	-	-	-	-	-	-
CCc1nn(CC(=O)NCc2cccnc2)c(=O)c2cc3occc3n12	-	-	-	-	-	-
CCCCCCOc1ccc(N2C(=O)CC(NCc3ccc(S(N)(=O)=O)cc3)C2=O)cc1 (stereo unspecified)	-	-4.0	-	-	-	-
Cc1ccc(C(=O)NCC(=O)NCCCc2ccccc2)cc1	-	-	-	-	-	-
C/C(Cl)=C/Cc1c(C)[nH]c2ccc(C)cc2c1=O	-	-	-	-	71	-
COc1ccc(N2CCN(CC(=O)c3ccccc3)CC2)cc1	-	-	-	-	-	-
COC(=O)/C=C/c1ccc(OC(=O)c2ccncc2)cc1	-	-	-	-	-	-
CCN(C(=O)c1cc2c(=O)[nH]c3ccc(C)cc3c2s1)c1ccccc1C	-	-	-	-	56	-
CN(C)CCn1c2ccccc2c2nc3ccc([N+](=O)[O-])cc3cc21	48.4	-	-	-	-	-
O=c1nc2s/c(=C\c3ccc(-c4ccccc4[N+](=O)[O-])o3)c(=O)n2nc1-c1ccccc1	-	-	-	43	-	-
CCc1ccc(-c2cc(C(=O)N3N=C(C(F)F)CC3(O)C(F)F)c3ccccc3n2)cc1 (stereo unspecified)	-	-	-	-	59	-
CCCCCCCC(=O)N/N=C/c1ccco1	-	-	-	-	-	-
CC(=O)Nc1ccc(NC2=C/C(=N/S(=O)(=O)c3cccs3)c3ccccc3C2=O)cc1	-	-	-	-	56	-
COCCCNCCOc1ccc(C(C)(C)c2ccccc2)cc1	-	-	-	-	61	-
O=C(Nc1ccccc1N1CCCCC1)c1ccc(-c2cccc(Cl)c2)o1	-	-	-	-	-	-
O=C(C1CCCN(Cc2ccc(Cl)cc2)C1)N1CCCCC1 (stereo unspecified)	-	-	-	-	57	-
C=CCc1cc(Cl)ccc1OCCN(C)C	-	-	-	-	57	-
CCOc1cccc(CN2CCCC(N3CCc4cc(OC)c(OC)cc4C3)C2)c1O (stereo unspecified)	-	-	-	-	65	-
Cc1onc(-c2ccccc2)c1-c1ccc(S(N)(=O)=O)cc1	-	53!	-	-	-	-
C=CCOc1c(Br)cc(CNCCCN2CCOCC2)cc1OC	-	-	-	-	58	-
O=C(Nc1cc([N+](=O)[O-])ccc1Cl)C1CC1	-	-	-	-	-	-
CN(Cc1nccn1C)C(=O)C1CCC(=O)N(CCc2ccc(Cl)cc2)C1 (stereo unspecified)	-	-	-	-	-	-
CCOC(=O)CSc1nc2sc3c(c2c(=O)n1C1CCCCC1)CCN(C)C3	-	-	-	-	57	-
CC1CCCCN1CC(O)COCCC12CC3CC(CC(C3)C1)C2 (stereo unspecified)	43.8	-	-	-	-	-
O=C(O)c1ccc(N2C(=O)/C(=C/c3ccc(-c4ccc([N+](=O)[O-])cc4)o3)C=C2c2ccccc2)cc1	-	.	-	39.7	-	-
COc1nccnc1NS(=O)(=O)c1ccc(NC(=O)c2cccc(C)c2)cc1	-	-	-	-	-	-
CC#CC(=O)N1CCC(CCC(=O)N(C)Cc2ccccc2)CC1	-	-	-	-	-	-
O=C1COc2ccc(C(=O)COC(=O)c3ccccn3)cc2N1	.	.	.	.	-	.
c1ccc(CCNc2nc(-c3ccccn3)nc3ccccc23)cc1	-	-	-	-	76.4	-
Cc1cc(Nc2cccc([N+](=O)[O-])c2)c2cccc(C)c2n1	-	-	-	-	-	-
